A word on the IC50: it is the point on the concentration scale where inhibition reaches its midpoint. As usually defined, the Ki is the equilibrium dissociation constant of an inhibitor or competing ligand from its target. What is called half-life is how long it takes for the measured level to halve. A higher half-life goes with slow decline.

The values that follow come from article PMC4963206 (ChemMedChem, 2016).

Where “and” joins values, the source holds several entries; their conditions need not be identical. Equal entries are not always repeated. Where two headings read alike, the source gives them in different places.

Data set [1] in a line: 19F NMR monitoring of reaction with glutathione. Type of data set: physicochemical. As to conditions: 100 μM, 10 equivalents of glutathione, 37 °C, 15 hours. An outline of the steps:
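Samples were in 100 mM HEPES pH 7.2, 150 mM NaCl, with 10% […] and 1% DMSO final. Test compound at 100 μM was incubated with 10 equivalents of glutathione for 15 hours at 37°C. ¹⁹F NMR spectra were recorded at 37°C on a 600 MHz spectrometer with a room-temperature H(F)CN probe.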

Another data set concerns AR230^R cells. Briefly: Phenotypic screening / cytotoxicity in TKI-resistant CML cell line AR230^R. The data set is classed as cell-based. As to conditions: for IC50: read-out: IC50 AR230^R.
For data set [2], the target named is T1, STAT3 (Homo sapiens, UniProt P40763). Briefly: 19F NMR examination of binding to STAT3. As to conditions: 100 μM compound with STAT3, 37 °C, 1 hour.
T1 sequence (P40763 whole entry, species assumed): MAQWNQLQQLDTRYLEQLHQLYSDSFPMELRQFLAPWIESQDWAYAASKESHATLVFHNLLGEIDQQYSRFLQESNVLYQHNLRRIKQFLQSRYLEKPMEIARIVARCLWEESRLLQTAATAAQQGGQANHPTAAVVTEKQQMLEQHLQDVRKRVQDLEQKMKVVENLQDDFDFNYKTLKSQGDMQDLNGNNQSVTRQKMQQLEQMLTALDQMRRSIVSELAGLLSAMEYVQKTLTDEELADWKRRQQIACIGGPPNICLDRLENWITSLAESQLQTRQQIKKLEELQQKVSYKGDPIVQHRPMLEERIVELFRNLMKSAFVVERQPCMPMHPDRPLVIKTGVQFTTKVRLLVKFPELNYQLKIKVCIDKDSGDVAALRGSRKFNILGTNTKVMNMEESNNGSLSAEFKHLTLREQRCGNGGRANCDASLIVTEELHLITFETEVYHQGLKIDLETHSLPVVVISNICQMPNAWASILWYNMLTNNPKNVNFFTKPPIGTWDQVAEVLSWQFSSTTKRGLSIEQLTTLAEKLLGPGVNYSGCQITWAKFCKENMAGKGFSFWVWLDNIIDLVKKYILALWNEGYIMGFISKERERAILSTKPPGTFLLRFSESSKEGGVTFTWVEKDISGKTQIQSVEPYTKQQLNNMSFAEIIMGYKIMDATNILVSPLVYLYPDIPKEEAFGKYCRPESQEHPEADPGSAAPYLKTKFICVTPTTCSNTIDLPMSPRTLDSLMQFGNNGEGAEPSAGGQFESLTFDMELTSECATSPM
The target of data set [3] is T1, STAT3. Kind of data set: Competitive fluorescence polarization. Type of data set: binding. Put shortly:
(§1)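 Competitive binding assay in which the test compound displaces a fluoresceinated peptide from the SH2 domain, read by fluorescence polarization. IC50 is reported with a 95% confidence interval, and Ki is reported alongside it.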
On the technique in general: Polarisation of emitted light reports the rotation of a fluorescent probe.

Data set [4] can be described thus: In vivo bioavailability / plasma pharmacokinetics, IP injection. Further details: species or system CD-1 mice. Put shortly: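 CD-1 mice received 20 mg/kg IP in 10% DMA, 65% PEG 400, 25% saline. Parent compound in plasma was measured to give concentration–time profiles. In one study, a cohort of 3 mice was sampled at 15, 30, 60, 90, 180 and 360 min post-dose, and plasma was analysed for parent compound by LC-MS.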

A further data set has as its target T2, STAT1 (Homo sapiens, UniProt P42224).
T2 sequence (P42224 1-750): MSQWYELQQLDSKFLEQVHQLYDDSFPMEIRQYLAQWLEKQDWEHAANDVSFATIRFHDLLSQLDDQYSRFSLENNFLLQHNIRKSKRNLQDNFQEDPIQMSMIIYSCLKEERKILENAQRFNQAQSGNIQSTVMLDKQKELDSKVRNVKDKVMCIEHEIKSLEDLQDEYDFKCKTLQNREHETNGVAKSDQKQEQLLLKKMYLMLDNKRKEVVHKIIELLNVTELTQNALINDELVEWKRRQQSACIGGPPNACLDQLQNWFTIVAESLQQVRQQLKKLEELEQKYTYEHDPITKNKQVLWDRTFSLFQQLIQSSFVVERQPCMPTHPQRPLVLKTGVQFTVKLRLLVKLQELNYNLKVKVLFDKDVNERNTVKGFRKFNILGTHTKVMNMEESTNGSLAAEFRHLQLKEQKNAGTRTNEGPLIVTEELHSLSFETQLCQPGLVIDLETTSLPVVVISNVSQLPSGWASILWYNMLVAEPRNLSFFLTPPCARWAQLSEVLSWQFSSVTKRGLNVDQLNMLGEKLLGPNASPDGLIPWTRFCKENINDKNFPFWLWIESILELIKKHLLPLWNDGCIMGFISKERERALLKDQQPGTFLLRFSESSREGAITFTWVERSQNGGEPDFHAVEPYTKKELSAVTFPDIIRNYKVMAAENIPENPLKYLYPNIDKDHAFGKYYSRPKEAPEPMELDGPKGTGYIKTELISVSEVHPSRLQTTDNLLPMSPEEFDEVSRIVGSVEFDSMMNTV
Kind of data set: Competitive fluorescence polarization. Type of data set: binding. An outline of the steps: as §1

A further data set deals with AR230 cells. Kind of data set: Phenotypic screening / cytotoxicity in CML cell line AR230. As to conditions: read-out: IC50 AR230. Type of data set: cell-based.
Data set [5] can be described thus: Metabolic stability in CD-1 mouse hepatocytes. Type of data set: in vitro ADME. Put shortly: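 CD-1 mouse hepatocytes were incubated with the test compound for 120 min. Remaining parent compound was quantified by LC-MS/MS at regular time points to assess metabolic degradation.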
A short description of the next data set: Plasma protein binding. The data set is classed as in vitro ADME. As to conditions: CD-1 mice plasma, dialysis 6 hours, 37°C. An outline of the steps:
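Plasma protein isolated from CD-1 mice was spiked with the test compound and dialysed against PBS for 6 hours at 37°C under 5% CO₂. Plasma and buffer compartments were both analysed to give the percentage of free compound. Ketoconazole was the positive control.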

The test system of data set [6] is pSTAT3 / STAT3 in AR230^R cells. The data set is classed as cell-based. The conditions noted are these: 10 μM, 2 hours pre-treatment, IL-6 and IFN stimulation.

For `CC(C)(C)c1ccc(CN(C(=O)CN(C2CC2)S(=O)(=O)c2c(F)c(F)cc(F)c2F)c2ccc(C(=O)O)cc2)cc1` [AM-1-124, 4-(N-(4-(tert-butyl)benzyl)-2-(N-cyclopropyl-2,3,5,6-tetrafluorophenylsulfonamido)acetamido)benzoic acid], in data set [1], the “reaction with glutathione (19F NMR)” value is recorded as “inert to glutathione”. In the data set with AR230^R cells, the “fold improvement in selectivity vs SH-4-54” value is 5 fold, the “fold selectivity for AR230^R over AR230 cells” value worked out at 5.6 fold and the IC50 worked out at 4.8 µM. In addition, the “Fold Difference” value in the data set with AR230^R cells (Table 5, AR230 vs AR230^R) stood at 5.6. Also, at STAT3 [2], the “mode of interaction with STAT3 (19F NMR, fluoride ion production)” value is on record as “non-covalent”. The IC50 at STAT3 [3] turned out to be 30 µM. Besides, the Ki on STAT3 [3] (Ki STAT3, disruption of STAT3:IL-6R/gp130 peptide complex, FP) was 15 µM and 15.3 µM. In addition, the “plasma concentration for the first 120 mins” value in [4] (CD-1 mice, IP 20 mg/kg) is given as “above 2000 ng/mL”. In data set [4] (male, CD-1, mouse, plasma, ip, 20 mg/kg), this compound had a half-life of 85.2 min. The compound further showed a Ki on STAT1 of over 250 µM. For the same compound, the IC50 in the data set on AR230 cells stood at 26.9 µM. Further, the “fold more resistant to metabolism than SH-4-54” value in [5] is ~ 4 fold. In “Plasma protein binding”, the “bound to mouse plasma proteins” value came out at 99.7%. In data set [6], the “cytokine-induced pSTAT3 activation” value was “partially inhibited cytokine-induced pSTAT3 activation” and the “nuclear STAT3 protein localization” value is reported as “reduced the nuclear STAT3 protein localization”.

Regarding `O=C(O)c1ccc(N(Cc2ccc(C3CCCC3)cc2)C(=O)CN(C2CC2)S(=O)(=O)c2ccc(F)nc2)cc1` [AM1-116, 4-(N-(4-Cyclopentylbenzyl)-2-((N-cyclopropyl-6-fluoropyridine)-3-sulfonamido)acetamido)benzoic acid], the half-inhibitory concentration (IC50) in the data set on AR230^R cells (Table 4) and in the data set on AR230 cells (Table 4) was over 32 µM throughout.

Regarding `O=C(O)c1ccc(N(Cc2ccc(C3CCCC3)cc2)C(=O)CNS(=O)(=O)c2c(F)c(F)c(F)c(F)c2F)cc1` [DR-3-111, 4-(N-(4-Cyclopentylbenzyl)-2-((perfluorophenyl)sulfonamido)acetamido)benzoic acid], the “fold reduction in activity vs SH-4-54” value with AR230^R cells (AR230^R cells) is on record as about 5 fold. The IC50 with AR230^R cells came to 15.6 µM; with AR230 cells, 11.4 µM.

On to `O=C(O)c1ccc(N(Cc2ccc(C3CCCC3)cc2)C(=O)CN(C2CC2)S(=O)(=O)c2ccccn2)cc1` [RG1-085, 4-(N-(4-Cyclopentylbenzyl)-2-(N-cyclopropylpyridine-2-sulfonamido)acetamido)benzoic acid], for which the IC50 in the data set with AR230^R cells and with AR230 cells was over 32 µM each time.

On to `O=C(O)c1ccc(N(Cc2ccc(C3CC3)cc2)C(=O)CN(C2CC2)S(=O)(=O)c2c(F)c(F)c(F)c(F)c2F)cc1` [PSL-3-132], for which the “Fold Difference” value in the data set with AR230^R cells (Table 3, AR230 vs AR230^R) was 1.75. Also, the values for the IC50 in the data set on AR230^R cells (Table 3) and with AR230 cells (Table 3) were 2.4 µM and 4.2 µM, respectively.

As to `O=C(O)c1ccc(N(Cc2ccc(C3CCCC3)cc2)C(=O)CN(C2CC2)S(=O)(=O)c2c(F)c(F)cc(F)c2F)cc1` [AM1-020, 4-(N-(4-Cyclopentylbenzyl)-2-((N-cyclopropyl-2,3,5,6-tetrafluorophenyl)sulfonamido)acetamido)benzoic acid], the results for the IC50 in the data set on AR230^R cells (Table 4) and with AR230 cells (Table 4) were 13.1 µM and over 32 µM, respectively.
